Results reported in ChEMBL document CHEMBL1138362, “Dihydro-alkylthio-benzyl-oxopyrimidines as inhibitors of reverse transcriptase: synthesis and rationalization of the biological data on both wild-type enzyme and relevant clinical mutants” (J Med Chem, 2007).

What was measured:
[1] = system: Human immunodeficiency virus 1; assay: Antiviral activity against HIV1 with reverse transcriptase K103N mutation in MT4 cells after 5 days by MTT method; assay type: functional, organism-based; conditions: Human immunodeficiency virus 1, MT4, 120 h
Summary of the method: (§1)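 MT-4 cells from the NIH AIDS Reagent Program were infected with mutant HIV-1 (K103N or Y188L, from the MRC Centralised Facility) in the presence of graded drug concentrations. Mock-infected cells were used for cytotoxicity. Viable cells were counted by MTT colorimetry at day 5 post-infection.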

[2] = system: Human immunodeficiency virus 1; assay: Antiviral activity against HIV1 with reverse transcriptase Y188L mutation in MT4 cells after 5 days by MTT method; assay type: functional, organism-based; conditions: Human immunodeficiency virus 1, MT4, 120 h; summary of the method: as §1
[3] = molecular target: Human immunodeficiency virus type 1 reverse transcriptase (Human immunodeficiency virus 1) (UniProt Q72547); assay: Antiviral activity against wild type HIV1 reverse transcriptase
[4] = system: Human immunodeficiency virus 1 [K103N]; assay: Antiviral activity against HIV1 reverse transcriptase K103N mutant
[5] = system: Human immunodeficiency virus 1; assay: Antiviral activity against wild type HIV1 NL4-3 in MT4 cells after 5 days by MTT method; assay type: functional, organism-based; conditions: Human immunodeficiency virus 1, NL4-3, MT4, 120 h
Summary of the method: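 MT-4 lymphoid cells, infected with HIV-1 or mock-infected (for cytotoxicity), held with a range of drug concentrations; viable cells scored at day 5 post-infection by tetrazolium (MTT) colorimetry.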

[6] = system: Human immunodeficiency virus 1; assay: Antiviral activity against HIV1 with reverse transcriptase Y181C mutation in MT4 cells after 5 days by MTT method; assay type: functional, organism-based; conditions: Human immunodeficiency virus 1, MT4, 120 h
[7] = system: Human immunodeficiency virus type 1 reverse transcriptase (Human immunodeficiency virus 1), Q72547 [Y181I]; assay: Antiviral activity against HIV1 reverse transcriptase Y181I mutant

| Structure (SMILES) | EC50 [1] [µM] | EC50 [2] [µM] | ID50 [3] [µM] | ID50 [4] [µM] | EC50 [5] [µM] | EC50 [6] [µM] | ID50 [7] [µM] |
| --- | --- | --- | --- | --- | --- | --- | --- |
| COc1ccc(/C=C/CSc2nc(C(C)c3c(Cl)cccc3Cl)c(C)c(=O)[nH]2)cc1 (centres undefined) | 2.47 | 1.26 | 0.018 | > 20 | 0.009 | 3.6 | > 20 |
| COc1ccc(COCCSc2nc(Cc3c(F)cccc3F)c(C)c(=O)[nH]2)cc1 | > 55.9 | > 55.9 | 0.197 | > 20 | 1.2 | > 55.9 | > 20 |
| Cc1c(C(C)c2c(Cl)cccc2Cl)nc(SCc2ccc([N+](=O)[O-])cc2)[nH]c1=O (centres undefined) | 6.22 | 9.95 | 0.408 | > 20 | 0.019 | 7.15 | > 20 |
| CCc1c(Cc2c(Cl)cccc2Cl)nc(SC/C=C/c2ccc([N+](=O)[O-])cc2)[nH]c1=O | > 32.1 | > 32.1 | 2.5 | > 20 | 0.61 | 4.2 | > 20 |
| COc1ccc(CCSc2nc(Cc3c(F)cccc3F)c(C)c(=O)[nH]2)cc1 | 4.13 | 8.53 | 0.029 | 3.5 | 0.0049 | 6.34 | > 20 |
| COc1ccc(COCCSc2nc(C(C)c3c(Cl)cccc3Cl)c(C)c(=O)[nH]2)cc1 (centres undefined) | 6.47 | 2.5 | 0.022 | 57.3 | 0.063 | 8.98 | > 20 |
| CCc1c(C(C)c2c(F)cccc2F)nc(SC/C=C/c2ccc(C#N)cc2)[nH]c1=O (centres undefined) | > 27.2 | > 27.2 | 0.048 | > 20 | 0.59 | > 27.2 | > 20 |
| COc1ccc(/C=C/CSc2nc(Cc3c(Cl)cccc3Cl)c(C)c(=O)[nH]2)cc1 | > 0.96 | > 0.96 | 0.007 | 9 | 0.015 | > 0.96 | > 20 |
| COc1ccc(CCSc2nc(C(C)c3c(Cl)cccc3Cl)c(C)c(=O)[nH]2)cc1 (centres undefined) | 6.57 | 8.17 | 0.593 | > 20 | 0.0002 | 3.76 | > 20 |
| Cc1c(Cc2c(Cl)cccc2Cl)nc(SC/C=C/c2ccc(N(C)C)cc2)[nH]c1=O | > 54.4 | > 54.4 | 0.778 | > 20 | > 54.4 | > 54.4 | > 20 |
| Cc1c(Cc2c(F)cccc2F)nc(SCC#Cc2ccc([N+](=O)[O-])cc2)[nH]c1=O | > 58.6 | > 58.6 | 0.416 | > 20 | 40.1 | > 58.6 | > 20 |
| CCc1c(Cc2c(F)cccc2F)nc(SCCc2ccc(OC)cc2)[nH]c1=O | 1.92 | > 60.1 | 0.022 | > 20 | 0.0002 | 2.78 | > 20 |
| CCc1c(C(C)c2c(F)cccc2F)nc(SCCOCc2ccc(OC)cc2)[nH]c1=O (centres undefined) | > 54.4 | > 54.4 | 0.741 | > 20 | 3.89 | > 54.4 | 0.27 |
| Cc1c(C(C)c2c(Cl)cccc2Cl)nc(SC/C=C/c2ccc([N+](=O)[O-])cc2)[nH]c1=O (centres undefined) | > 41 | > 41 | 0.102 | > 20 | 0.48 | > 41 | > 20 |
| CC(=O)Oc1ccc(CSc2nc(Cc3c(Cl)cccc3Cl)c(C)c(=O)[nH]2)cc1 | > 55.7 | > 55.7 | 0.085 | > 20 | 0.127 | 8.64 | > 20 |
| COc1ccc(/C=C/CSc2nc(Cc3c(F)cccc3F)c(C)c(=O)[nH]2)cc1 | > 3.93 | > 3.93 | 0.25 | > 20 | 0.043 | > 3.93 | > 20 |
| CCc1c(Cc2c(Cl)cccc2Cl)nc(SC/C=C/c2ccc(C#N)cc2)[nH]c1=O | > 54.8 | > 54.8 | 0.188 | > 20 | 1.73 | – | > 20 |
| COc1ccc(CSc2nc(C(C)c3c(Cl)cccc3Cl)c(C)c(=O)[nH]2)cc1 (centres undefined) | 6.72 | – | 0.77 | > 20 | 0.0011 | 1.73 | > 20 |
| COc1ccc(/C=C/Sc2nc(Cc3c(Cl)cccc3Cl)c(C)c(=O)[nH]2)cc1 | > 57.7 | > 57.7 | 1.98 | > 20 | > 57.7 | > 57.7 | > 20 |

| Structure (SMILES) | EC50 [1] [µM] | EC50 [2] [µM] | ID50 [3] [µM] | ID50 [4] [µM] | EC50 [5] [µM] | EC50 [6] [µM] | ID50 [7] [µM] |
| --- | --- | --- | --- | --- | --- | --- | --- |
| Cc1c(Cc2c(F)cccc2F)nc(SCC(=O)c2ccc([N+](=O)[O-])cc2)[nH]c1=O | > 58 | > 58 | 0.95 | > 20 | 0.37 | 4.18 | > 20 |
| COc1ccc(C#CCSc2nc(C(C)c3c(Cl)cccc3Cl)c(C)c(=O)[nH]2)cc1 (centres undefined) | > 54.5 | 24.8 | 0.005 | > 20 | 0.5 | 33.5 | > 20 |
| COc1ccc(COCCSc2nc(C(C)c3c(F)cccc3F)c(C)c(=O)[nH]2)cc1 (centres undefined) | 0.92 | 0.32 | 0.0082 | 9.94 | 0.0011 | 0.65 | > 20 |
| CCc1c(Cc2c(Cl)cccc2Cl)nc(SCc2ccc(OC)cc2)[nH]c1=O | 6.99 | > 57.5 | 0.032 | 7.6 | 0.0022 | 0.83 | > 20 |
| CCc1c(Cc2c(Cl)cccc2Cl)nc(SCc2ccc([N+](=O)[O-])cc2)[nH]c1=O | > 55.6 | > 55.6 | 0.075 | > 20 | 0.0666 | 1.58 | > 20 |
| Cc1c(C(C)c2c(F)cccc2F)nc(SCc2ccc([N+](=O)[O-])cc2)[nH]c1=O (centres undefined) | 0.66 | 0.22 | 0.03 | 0.6 | 0.0033 | 0.44 | > 20 |
| COc1ccc(COCCSc2nc(Cc3c(Cl)cccc3Cl)c(C)c(=O)[nH]2)cc1 | 3.44 | 1.72 | 0.063 | 56 | 0.021 | 3.01 | > 20 |
| CCc1c(Cc2c(Cl)cccc2Cl)nc(SC/C=C/c2ccc(OC)cc2)[nH]c1=O | > 0.19 | > 0.19 | 0.056 | > 20 | 0.0015 | > 0.19 | > 20 |
| CCOc1ccc(CSc2nc(Cc3c(F)cccc3F)c(C)c(=O)[nH]2)cc1 | > 62.2 | > 62.2 | 0.8 | > 20 | 0.37 | 1.19 | > 20 |
| Cc1c(Cc2c(F)cccc2F)nc(SC/C=C/c2ccc([N+](=O)[O-])cc2)[nH]c1=O | > 11.7 | > 11.7 | 11.9 | > 20 | 0.26 | > 11.7 | > 20 |
| Cc1c(C(C)c2c(F)cccc2F)nc(SC/C=C/c2ccc([N+](=O)[O-])cc2)[nH]c1=O (centres undefined) | > 11.3 | > 11.3 | 0.283 | > 20 | 0.14 | > 11.3 | > 20 |
| COc1ccc(CCCSc2nc(C(C)c3c(Cl)cccc3Cl)c(C)c(=O)[nH]2)cc1 (centres undefined) | 0.82 | 0.28 | 9.76 | > 20 | 0.0002 | 0.24 | > 20 |
| CCc1c(C(C)c2c(F)cccc2F)nc(SC/C=C/c2ccc([N+](=O)[O-])cc2)[nH]c1=O (centres undefined) | > 5.75 | 1.94 | 0.009 | > 20 | 0.0004 | > 5.75 | > 20 |
| Cc1c(Cc2ccc(C#N)cc2)nc(SCc2ccc([N+](=O)[O-])cc2)[nH]c1=O | > 26.4 | > 26.4 | > 20 | > 20 | > 26.4 | > 26.4 | > 20 |
| COc1ccc(CSc2nc(Cc3ccc(C#N)cc3)c(C)c(=O)[nH]2)cc1 | > 66.3 | > 66.3 | > 20 | > 20 | 20.3 | > 66.3 | > 20 |
| Cc1c(C(C)c2c(F)cccc2F)nc(SCc2ccc(C#N)cc2)[nH]c1=O (centres undefined) | 0.73 | 0.68 | 0.01 | 0.7 | 0.0078 | 1.55 | > 20 |
| COc1ccc(C#CCSc2nc(Cc3c(Cl)cccc3Cl)c(C)c(=O)[nH]2)cc1 | > 56.2 | > 56.2 | 0.01 | > 20 | 2.47 | – | > 20 |
| Cc1c(C(C)c2c(Cl)cccc2Cl)nc(SCc2ccc(C#N)cc2)[nH]c1=O (centres undefined) | 11.6 | – | 0.02 | > 20 | 0.16 | – | > 20 |
